Reference: ChEMBL document CHEMBL1138611, “Oxadiazolylindazole sodium channel modulators are neuroprotective toward hippocampal neurones” (J Med Chem, 2009)
The source made the active and inactive calls. The rule behind the calls is not given here.

Tests used:
[1] = target: Sodium channel protein type 9 subunit alpha (Homo sapiens) (UniProt Q15858); experiment: Inhibition of human Nav1.7 expressed in HEK293 cells assessed as change in membrane potential using MP-red voltage sensitive dye at 10 uM; format: cell-based
Sodium channel protein type 9 subunit alpha (Homo sapiens), sequence (Q15858 whole entry, looked up, canonical isoform): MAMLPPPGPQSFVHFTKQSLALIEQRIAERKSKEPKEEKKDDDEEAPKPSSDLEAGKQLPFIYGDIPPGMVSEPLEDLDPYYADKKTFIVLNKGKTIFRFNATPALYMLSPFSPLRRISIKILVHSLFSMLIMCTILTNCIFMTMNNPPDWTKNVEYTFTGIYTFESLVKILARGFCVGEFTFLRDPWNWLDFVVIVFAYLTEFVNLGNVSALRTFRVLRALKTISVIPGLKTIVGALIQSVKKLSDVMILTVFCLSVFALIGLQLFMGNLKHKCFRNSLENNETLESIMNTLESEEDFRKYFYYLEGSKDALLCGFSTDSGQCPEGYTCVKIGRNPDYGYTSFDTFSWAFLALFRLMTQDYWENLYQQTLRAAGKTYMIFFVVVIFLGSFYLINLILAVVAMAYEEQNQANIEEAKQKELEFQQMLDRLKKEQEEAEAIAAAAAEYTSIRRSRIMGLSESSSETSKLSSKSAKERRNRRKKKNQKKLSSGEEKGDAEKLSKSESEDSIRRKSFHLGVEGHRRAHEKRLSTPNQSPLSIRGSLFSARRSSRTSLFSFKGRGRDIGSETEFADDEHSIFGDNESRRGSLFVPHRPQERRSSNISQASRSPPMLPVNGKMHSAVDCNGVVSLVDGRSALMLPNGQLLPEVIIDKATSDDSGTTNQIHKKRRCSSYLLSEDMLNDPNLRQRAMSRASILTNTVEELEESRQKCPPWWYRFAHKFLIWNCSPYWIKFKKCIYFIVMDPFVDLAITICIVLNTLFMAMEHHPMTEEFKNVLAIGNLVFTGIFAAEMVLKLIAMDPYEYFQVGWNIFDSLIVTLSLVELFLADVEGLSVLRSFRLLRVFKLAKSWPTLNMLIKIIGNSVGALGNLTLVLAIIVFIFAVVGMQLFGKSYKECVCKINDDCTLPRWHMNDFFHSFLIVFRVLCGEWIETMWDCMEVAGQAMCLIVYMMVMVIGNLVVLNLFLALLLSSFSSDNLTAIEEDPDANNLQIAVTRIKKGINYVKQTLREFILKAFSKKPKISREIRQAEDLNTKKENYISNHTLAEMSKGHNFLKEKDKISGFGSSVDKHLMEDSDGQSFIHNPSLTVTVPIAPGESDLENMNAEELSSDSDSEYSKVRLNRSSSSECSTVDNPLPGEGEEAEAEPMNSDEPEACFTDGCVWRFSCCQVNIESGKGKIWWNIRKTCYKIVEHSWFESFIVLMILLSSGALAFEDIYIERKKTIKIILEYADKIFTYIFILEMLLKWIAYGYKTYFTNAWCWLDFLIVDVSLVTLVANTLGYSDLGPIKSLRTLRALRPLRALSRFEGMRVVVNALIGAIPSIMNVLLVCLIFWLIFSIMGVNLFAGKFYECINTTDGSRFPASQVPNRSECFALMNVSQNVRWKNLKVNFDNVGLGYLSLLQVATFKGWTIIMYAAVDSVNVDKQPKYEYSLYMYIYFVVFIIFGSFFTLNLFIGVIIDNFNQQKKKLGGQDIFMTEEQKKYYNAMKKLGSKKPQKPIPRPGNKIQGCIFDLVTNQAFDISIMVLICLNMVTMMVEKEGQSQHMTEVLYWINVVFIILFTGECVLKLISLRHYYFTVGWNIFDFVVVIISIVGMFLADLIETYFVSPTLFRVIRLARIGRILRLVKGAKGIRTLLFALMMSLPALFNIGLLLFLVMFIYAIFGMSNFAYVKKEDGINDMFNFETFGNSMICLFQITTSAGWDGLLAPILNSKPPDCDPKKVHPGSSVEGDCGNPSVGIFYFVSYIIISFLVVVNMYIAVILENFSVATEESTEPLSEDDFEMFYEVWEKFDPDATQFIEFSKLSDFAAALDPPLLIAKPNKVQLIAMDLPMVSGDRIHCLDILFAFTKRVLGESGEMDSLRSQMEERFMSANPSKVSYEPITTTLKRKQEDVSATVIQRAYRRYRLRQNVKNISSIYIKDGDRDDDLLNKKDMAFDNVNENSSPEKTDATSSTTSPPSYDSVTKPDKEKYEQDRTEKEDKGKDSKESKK
Outline: (§1)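 Human Nav isoforms stably expressed in HEK293 cells with β1 subunit (Nav1.8 without β subunit), with tetrodotoxin sensitivity checked. Membrane potential change read with MP-red voltage-sensitive dye kit. Single-concentration screen at 10 µM gives percent inhibition as mean of duplicates, or an IC50 in µM where determined. Compounds come from 1 or 10 mM DMSO stocks diluted in assay buffer.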

[2] = target: Sodium channel protein type 10 subunit alpha (Homo sapiens) (UniProt Q9Y5Y9); experiment: Inhibition of human Nav1.8 expressed in HEK293 cells assessed as change in membrane potential using MP-red voltage sensitive dye at 10 uM; format: cell-based; outline: as §1
[3] = target: Sodium channel protein type 2 subunit alpha (Homo sapiens) (UniProt Q99250); experiment: Use-dependent inhibition of human Nav1.2 expressed in HEK293 cells at 50 uM using double-pulse protocol by patch clamp technique; format: cell-based
Sodium channel protein type 2 subunit alpha (Homo sapiens), sequence (Q99250 whole entry, looked up): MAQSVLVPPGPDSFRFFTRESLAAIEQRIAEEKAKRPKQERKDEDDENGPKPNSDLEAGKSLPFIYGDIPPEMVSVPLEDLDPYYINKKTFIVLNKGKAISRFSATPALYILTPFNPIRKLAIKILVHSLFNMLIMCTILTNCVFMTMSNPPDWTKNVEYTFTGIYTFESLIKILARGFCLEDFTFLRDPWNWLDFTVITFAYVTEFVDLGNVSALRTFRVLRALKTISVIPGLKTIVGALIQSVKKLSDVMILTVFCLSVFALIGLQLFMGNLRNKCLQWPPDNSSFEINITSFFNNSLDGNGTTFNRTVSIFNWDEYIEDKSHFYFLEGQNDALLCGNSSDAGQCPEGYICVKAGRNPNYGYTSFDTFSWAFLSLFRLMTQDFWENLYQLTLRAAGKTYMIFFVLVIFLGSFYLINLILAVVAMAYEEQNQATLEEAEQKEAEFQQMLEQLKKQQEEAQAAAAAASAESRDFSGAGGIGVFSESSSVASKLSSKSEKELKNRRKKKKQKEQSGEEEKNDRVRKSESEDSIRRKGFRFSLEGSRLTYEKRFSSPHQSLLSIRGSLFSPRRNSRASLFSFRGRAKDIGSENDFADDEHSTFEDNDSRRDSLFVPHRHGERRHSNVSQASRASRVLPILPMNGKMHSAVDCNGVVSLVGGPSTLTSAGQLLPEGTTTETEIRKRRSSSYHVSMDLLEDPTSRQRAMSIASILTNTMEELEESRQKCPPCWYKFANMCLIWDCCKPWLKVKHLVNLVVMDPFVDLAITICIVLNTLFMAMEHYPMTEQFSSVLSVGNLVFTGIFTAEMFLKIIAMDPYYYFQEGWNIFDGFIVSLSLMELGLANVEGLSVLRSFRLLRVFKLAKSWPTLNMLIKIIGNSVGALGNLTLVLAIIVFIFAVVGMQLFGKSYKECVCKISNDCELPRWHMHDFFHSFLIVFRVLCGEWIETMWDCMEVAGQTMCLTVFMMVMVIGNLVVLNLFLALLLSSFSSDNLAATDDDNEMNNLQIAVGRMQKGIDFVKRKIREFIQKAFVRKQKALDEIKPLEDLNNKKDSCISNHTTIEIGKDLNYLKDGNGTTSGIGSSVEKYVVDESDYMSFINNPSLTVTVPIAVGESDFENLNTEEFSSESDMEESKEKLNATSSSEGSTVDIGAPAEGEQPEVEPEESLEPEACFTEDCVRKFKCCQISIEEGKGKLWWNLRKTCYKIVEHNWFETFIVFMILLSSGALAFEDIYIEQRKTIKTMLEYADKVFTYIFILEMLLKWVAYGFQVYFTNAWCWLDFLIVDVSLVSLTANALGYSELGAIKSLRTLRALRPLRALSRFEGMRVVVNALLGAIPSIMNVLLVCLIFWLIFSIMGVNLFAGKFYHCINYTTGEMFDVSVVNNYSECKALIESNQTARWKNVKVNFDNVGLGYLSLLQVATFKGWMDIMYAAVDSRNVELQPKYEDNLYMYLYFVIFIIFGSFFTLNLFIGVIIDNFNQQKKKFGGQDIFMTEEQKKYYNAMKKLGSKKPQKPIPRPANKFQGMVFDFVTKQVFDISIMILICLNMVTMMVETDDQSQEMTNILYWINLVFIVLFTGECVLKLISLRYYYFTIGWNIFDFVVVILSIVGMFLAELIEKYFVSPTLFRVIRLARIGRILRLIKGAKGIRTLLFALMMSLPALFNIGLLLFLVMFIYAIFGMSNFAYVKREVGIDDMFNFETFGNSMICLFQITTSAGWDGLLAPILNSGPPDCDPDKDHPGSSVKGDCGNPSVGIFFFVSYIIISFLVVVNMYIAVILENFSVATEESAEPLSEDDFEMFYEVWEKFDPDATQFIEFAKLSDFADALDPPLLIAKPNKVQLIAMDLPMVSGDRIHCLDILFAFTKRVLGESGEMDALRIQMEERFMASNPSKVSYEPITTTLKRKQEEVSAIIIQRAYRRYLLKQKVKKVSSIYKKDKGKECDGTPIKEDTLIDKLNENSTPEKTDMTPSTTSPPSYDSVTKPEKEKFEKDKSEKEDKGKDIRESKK
Outline: (§2)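 Human Nav1.2 or Nav1.6 in HEK293 cells, automated patch clamp at room temperature with 5 min exposure. Holding potential -80 mV, prepulse -120 mV, then P1 to 0 mV for 200 ms, 200 ms at -80 mV, and P2 to 0 mV for 20 ms, repeated at 0.1 Hz. Use-dependent inhibition I = (1 − P2T/P1T) × P1C/P2C × 100; mean of duplicates.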

[4] = target: Sodium channel protein type 2 subunit alpha (Homo sapiens) (UniProt Q99250); experiment: Use-dependent inhibition of human Nav1.2 expressed in HEK293 cells at 10 uM using double-pulse protocol by patch clamp technique; format: cell-based; outline: as §2
[5] = target: T1, Sodium channel protein type 8 subunit alpha (Homo sapiens, UniProt Q9UQD0); experiment: Use-dependent inhibition of human Nav1.6 expressed in HEK293 cells at 10 uM using double-pulse protocol by patch clamp technique; format: cell-based; outline: as §2
[6] = target: T1, Sodium channel protein type 8 subunit alpha; experiment: Use-dependent inhibition of human Nav1.6 expressed in HEK293 cells at 50 uM using double-pulse protocol by patch clamp technique; format: cell-based; outline: as §2
[7] = target: Sodium channel protein type 2 subunit alpha (Homo sapiens) (UniProt Q99250); experiment: Inhibition of human Nav1.2 expressed in HEK293 cells assessed as change in membrane potential at 10 uM by patch clamp technique; format: cell-based
Outline: (§3)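 Automated parallel whole-cell patch clamp at room temperature on human Nav1.2 or Nav1.6 in HEK293 cells. Each exposure lasts 5 min, at 10 and 50 µM (lamotrigine on Nav1.2 at 30 and 100 µM), with two to four cells per concentration. Peak current inhibition is given as percent, mean of duplicate experiments (n = 2) unless noted otherwise.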

[8] = target: Sodium channel protein type 2 subunit alpha (Homo sapiens) (UniProt Q99250); experiment: Inhibition of human Nav1.2 expressed in HEK293 cells assessed as change in membrane potential at 50 uM by patch clamp technique; format: cell-based; outline: as §3
[9] = target: T1, Sodium channel protein type 8 subunit alpha; experiment: Inhibition of human Nav1.6 expressed in HEK293 cells assessed as change in membrane potential at 10 uM by patch clamp technique; format: cell-based; outline: as §3
[10] = target: T1, Sodium channel protein type 8 subunit alpha; experiment: Inhibition of human Nav1.6 expressed in HEK293 cells assessed as change in membrane potential at 50 uM by patch clamp technique; format: cell-based; outline: as §3
[11] = target: Sodium channel protein type 1 subunit alpha (Homo sapiens) (UniProt P35498); experiment: Inhibition of human Nav1.1 expressed in HEK293 cells assessed as change in membrane potential using MP-red voltage sensitive dye at 10 uM; format: cell-based; outline: as §1
Hippocampus [12] = experiment: Neuroprotective activity in Wistar rat hippocampal slices assessed as ATP concentration at 30 uM relative to tetrodotoxin; format: functional
[13] = target: Sodium channel protein type 3 subunit alpha (Homo sapiens) (UniProt Q9NY46); experiment: Inhibition of human Nav1.3 expressed in HEK293 cells assessed as change in membrane potential using MP-red voltage sensitive dye at 10 uM; format: cell-based; outline: as §1
[14] = target: Sodium channel protein type 4 subunit alpha (Homo sapiens) (UniProt P35499); experiment: Inhibition of human Nav1.4 expressed in HEK293 cells assessed as change in membrane potential using MP-red voltage sensitive dye at 10 uM; format: cell-based; outline: as §1
[15] = target: Nav1.5 (sodium channel protein type 5 subunit alpha) (Homo sapiens, UniProt Q14524); experiment: Inhibition of human Nav1.5 expressed in HEK293 cells assessed as change in membrane potential using MP-red voltage sensitive dye at 10 uM; format: cell-based; conditions: HEK293 cells expressing human Nav1.5; outline: as §1
[16] = target: T1, Sodium channel protein type 8 subunit alpha; experiment: Inhibition of human Nav1.6 expressed in HEK293 cells assessed as change in membrane potential using MP-red voltage sensitive dye at 10 uM; format: cell-based; outline: as §1
[17] = Inhibition of voltage-gated sodium channel in Wistar rat forebrain synaptosomes assessed as inhibition of [14C]guanidium ion flux; format: subcellular, Brain
[18] = Displacement of [3H]BW202W92 from voltage-gated sodium channel in Wistar rat forebrain synaptosomes by liquid scintillation counting; format: subcellular, Brain
[19] = target: Sodium channel protein type 2 subunit alpha (Homo sapiens) (UniProt Q99250); conditions: HEK293, 30 uM
[20] = target: Sodium channel protein type 2 subunit alpha (Homo sapiens) (UniProt Q99250); conditions: HEK293, 100 uM
[21] = target: Sodium channel protein type 2 subunit alpha (Homo sapiens) (UniProt Q99250); conditions: HEK293, 30 uM; remark: listed apart in the source
[22] = target: Sodium channel protein type 2 subunit alpha (Homo sapiens) (UniProt Q99250); conditions: HEK293, 100 uM; remark: listed apart in the source
Hippocampus [23] = experiment: Neuroprotective activity in Wistar rat hippocampal slices assessed as ATP concentration at 3 uM relative to tetrodotoxin; format: functional
[24] = target: T1, Sodium channel protein type 8 subunit alpha; experiment: Inhibition of human Nav1.6 expressed in HEK293 cells assessed as change in membrane potential using MP-red voltage sensitive dye; format: cell-based; outline: as §1
Cytochrome P450 2D6 = Cytochrome P450 2D6 (Homo sapiens, UniProt P10635); experiment: Inhibition of human recombinant CYP2D6; format: ADME
Cytochrome P450 2D6, sequence (P10635 whole entry): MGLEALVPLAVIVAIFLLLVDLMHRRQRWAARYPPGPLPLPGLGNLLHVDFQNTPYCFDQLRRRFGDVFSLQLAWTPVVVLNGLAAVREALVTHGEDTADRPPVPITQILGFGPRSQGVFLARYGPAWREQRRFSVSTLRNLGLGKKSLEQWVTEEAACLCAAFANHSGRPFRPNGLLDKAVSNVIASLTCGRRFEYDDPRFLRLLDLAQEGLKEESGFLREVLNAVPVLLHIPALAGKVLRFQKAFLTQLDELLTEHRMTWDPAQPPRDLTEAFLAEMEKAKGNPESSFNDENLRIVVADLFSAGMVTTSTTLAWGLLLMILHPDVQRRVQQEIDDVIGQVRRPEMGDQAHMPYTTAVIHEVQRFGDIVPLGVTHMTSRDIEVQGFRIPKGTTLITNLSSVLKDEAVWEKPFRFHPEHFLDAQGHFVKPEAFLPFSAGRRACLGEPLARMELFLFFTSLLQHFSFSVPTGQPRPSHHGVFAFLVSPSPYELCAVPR

Cytochrome P450 1A2 = target: T2, Cytochrome P450 1A2 (Homo sapiens, UniProt P05177); experiment: Inhibition of human recombinant CYP1A2; format: ADME
T2 sequence (P05177 whole entry): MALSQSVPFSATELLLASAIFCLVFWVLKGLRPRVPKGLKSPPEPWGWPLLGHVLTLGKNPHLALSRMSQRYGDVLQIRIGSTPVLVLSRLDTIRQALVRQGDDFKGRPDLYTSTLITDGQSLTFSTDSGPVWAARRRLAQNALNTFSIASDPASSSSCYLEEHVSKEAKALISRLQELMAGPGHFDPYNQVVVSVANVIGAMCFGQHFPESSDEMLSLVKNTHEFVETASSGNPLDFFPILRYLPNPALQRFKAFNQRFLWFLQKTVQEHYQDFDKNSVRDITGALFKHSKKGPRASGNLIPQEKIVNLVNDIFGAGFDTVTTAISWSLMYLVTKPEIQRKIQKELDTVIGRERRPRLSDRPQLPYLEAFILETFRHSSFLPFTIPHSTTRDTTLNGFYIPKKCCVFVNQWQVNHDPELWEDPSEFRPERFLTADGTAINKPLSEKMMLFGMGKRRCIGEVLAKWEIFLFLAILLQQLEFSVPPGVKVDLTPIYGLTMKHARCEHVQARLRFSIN

Rattus norvegicus [25] = species on record: Rattus norvegicus; experiment: Inhibition of […] state of voltage-gated sodium channel in Sprague-Dawley rat hippocampal neurons at 30 uM using 300 ms conditioning voltage step to 0 mV followed by 15 ms period at -90 mV by paired pulse protocol; format: tissue-based; conditions: Hippocampus
Outline: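 Paired-pulse protocol on dissociated P14-16 Sprague-Dawley rat hippocampal neurons, compound at 30 µM. A 300 ms conditioning step to 0 mV (P1), 15 ms at -90 mV, then a 10 ms test step to 0 mV (P2). Tonic inhibition at P1 compared with inhibition at P2 after slow inactivation develops.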

Hippocampus [26] = experiment: Neuroprotective activity in Wistar rat hippocampal slices assessed as ATP concentration at 50 uM relative to tetrodotoxin; format: functional
Rattus norvegicus [27] = species on record: Rattus norvegicus; experiment: Voltage-dependent inhibition of voltage-gated sodium channel in Sprague-Dawley rat hippocampal neurons at 30 uM at an initial membrane potential of -90 mV by voltage clamp technique; format: tissue-based; set-up: scale not given: the % may be the effect or the level left; conditions: Hippocampus
Rattus norvegicus [28] = species on record: Rattus norvegicus; experiment: Voltage-dependent inhibition of voltage-gated sodium channel in Sprague-Dawley rat hippocampal neurons at 30 uM at an initial membrane potential of -70 mV by voltage clamp technique; format: tissue-based; set-up: scale not given: the % may be the effect or the level left; conditions: Hippocampus
Rattus norvegicus [29] = species on record: Rattus norvegicus; experiment: Use-dependent inhibition of voltage-gated sodium channel in Sprague-Dawley rat hippocampal neurons at 30 uM using 20 Hz train of 20 voltage steps from -90 mV with duration of 20 ms by voltage clamp technique; format: tissue-based; conditions: Hippocampus
Outline: (§4)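 Whole-cell voltage clamp of dissociated P14-16 Sprague-Dawley rat hippocampal neurons, with compound at 30 µM. A 20 Hz train of 20 voltage steps from -90 mV, each step 3.5 ms or 20 ms, and cumulative depression of peak sodium current during the train compared with control.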

Rattus norvegicus [30] = species on record: Rattus norvegicus; experiment: Use-dependent inhibition of voltage-gated sodium channel in Sprague-Dawley rat hippocampal neurons at 30 uM using 20 Hz train of 20 voltage steps from -90 mV with duration of 3.5 ms by voltage clamp technique; format: tissue-based; conditions: Hippocampus; outline: as §4
[31] = target: T1, Sodium channel protein type 8 subunit alpha; experiment: Inhibition of Nav1.6 using 20 Hz train of 20 voltage steps from -90 mV with duration of 3.5 ms at 30 uM by paired pulse protocol

Compound	inhibition [1]	inhibition [2]	inhibition [3]	inhibition [4]	inhibition [5]	inhibition [6]	inhibition [7]	inhibition [8]	inhibition [9]	inhibition [10]	inhibition [11]	Activity (Hippocampus [12])	inhibition [13]	inhibition [14]	inhibition at 10 µM [15]	inhibition [16]	IC50 [17]	IC50 [18]	IC50 [24]	IC50 (Cytochrome P450 2D6)	other results
CN1CCN(c2ncc(-c3cc(Cl)cc(Cl)c3Cl)c(N)n2)CC1 [SIPATRIGINE]	67%	76%	84.6%	40.1%	37%	63.2%	21.6%	75.2%	10.4%	43.4%	55%	57%	61%	97%	97%	70%	–	–	–	–	–
Nc1nnc(-c2cccc(Cl)c2Cl)c(N)n1 [LAMOTRIGINE]	45%	46%	–	–	–	–	–	–	–	–	44%	33%	22%	21%	40%	23%	219000 nM	2600 nM	–	–	inhibition [19]: 4.1%; inhibition [20]: 18.1%; inhibition [21]: 7.9%; inhibition [22]: 17%
Nc1nc(N)c(-c2cc(Cl)cc(Cl)c2Cl)c(CF)n1	44%	86%	88.5%	43.4%	81.4%	97.3%	0.7%	75.2%	2.3%	62.7%	56%	–	100%	98%	39%	37%	2600 nM	40 nM	–	–	Activity (Hippocampus [23]): 93%
NCc1noc(-c2nn(Cc3ccccc3)c3ccccc23)n1	59%	90%	14.7%	1.9%	1.1%	18.7%	6.6%	10.8%	9.5%	40.9%	48%	–	79%	97%	48%	–	17500 nM	3300 nM	660 nM	90 nM	IC50 (Cytochrome P450 1A2): 9 nM; Activity (Rattus norvegicus [25]): Active; Activity (Hippocampus [26]): 99%
NCc1noc(-c2c3ccccc3nn2Cc2ccccc2)n1	92%	84%	70.8%	35.8%	29%	65.8%	13%	33.8%	10.2%	31.5%	51%	–	78%	98%	81%	–	44200 nM	6700 nM	1030 nM	> 10000 nM	IC50 (Cytochrome P450 1A2): 315 nM; Activity (Rattus norvegicus [27]): 10%; Activity (Rattus norvegicus [28]): 60%; Activity (Rattus norvegicus [29]): Active; Activity (Rattus norvegicus [30]): Active; Activity (Rattus norvegicus [25]): Active; Activity [31]: Active; Activity (Hippocampus [26]): 63%
